Assay results reported in ChEMBL document CHEMBL2057162, “Synthesis and antitumor efficacy of a β-glucuronidase-responsive albumin-binding prodrug of doxorubicin” (J Med Chem, 2012).

Columns and labels:
[1] = test system: Lewis lung carcinoma cell line; test: Antitumor activity against mouse LLC cells xenografted in C57BL/6 mouse assessed as decrease in tumor volume at 13.7 umol/kg, iv administered on day 4 and day 11 after tumor transplantation measured on day 17; assay type: functional
Method in brief: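 Murine LLC tumours grown subcutaneously in mice. Two iv injections on days 4 and 11 after transplantation: doxorubicin 2 × 13.7 μmol/kg, glucuronide prodrugs 2 × 43.6 μmol/kg. T/C = mean relative tumour volume of treated group / mean relative tumour volume of control group. Minimal T/C reported with the day it was reached; 8 mice per group.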

[2] = test system: Mus musculus; test: Toxicity in C57BL/6 mouse xenografted with mouse LLC cells assessed as change in body weight at 13.7 umol/kg, iv administered on day 4 and day 11 after tumor transplantation measured on day 17; assay type: organism-based; details: in vivo
Method in brief: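 Subcutaneous murine LLC-bearing mice given two iv doses on days 4 and 11 after transplantation: 2 × 13.7 μmol/kg doxorubicin or 2 × 43.6 μmol/kg prodrug. Body weight change (%) and mortality recorded, 8 mice per group.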

[3] = test system: Mus musculus; test: Nephrotoxicity in C57BL/6 mouse xenografted with mouse LLC cells at 13.7 umol/kg, iv administered on day 4 and day 11 after tumor transplantation measured on day 17 by hematoxylin eosin staining method; assay type: toxicity, organism-based; details: in vivo
Method in brief: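 Kidneys from LLC-bearing mice dosed iv on days 4 and 11 were sectioned and stained with hematoxylin eosin. Renal tissue examined microscopically alongside untreated controls.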

[4] = test system: Lewis lung carcinoma cell line; test: Antiproliferative activity against mouse LLC cells after 48 hrs by XTT assay; assay type: functional, cell-based
Method in brief: (§1)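 Human H290, MDA-MB-231 and U87-MG and murine LLC tumour cell lines treated 48 h, with or without β-glucuronidase in the culture medium. IC50 derived from cell viability assays; highest tested dose 2 μM.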

[5] = Antiproliferative activity against human U87MG cells after 48 hrs by XTT assay; assay type: functional, cell-based, U-87MG ATCC; details: U-87 MG; method in brief: as §1
[6] = Antiproliferative activity against human NCI-H290 cells after 48 hrs by XTT assay; assay type: functional, cell-based; details: NCI-H290, 48 h; method in brief: as §1
[7] = test system: MDA-MB-231; test: Antiproliferative activity against human MDA-MB-231 cells after 48 hrs by XTT assay; assay type: functional, cell-based; details: MDA-MB-231, 48 h
Method in brief: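 Human MDA-MB-231 tumour cells were exposed to drug for 48 h, with or without β-glucuronidase added to the culture medium. Viability read-out gave IC50 in nM. Highest prodrug concentration tested was 2 μM.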

With COc1cccc2c1C(=O)c1c(O)c3c(c(O)c1C2=O)C[C@@](O)(C(=O)CO)C[C@@H]3O[C@H]1C[C@H](N)[C@H](O)[C@H](C)O1 [DOXORUBICIN] the T/C [1] was 31%, the Activity [2] was -21% and the Activity [3] was “Toxic”. For the same compound, the IC50 [4] was 207 nM, the IC50 [5] was 790 nM and the IC50 [6] was 320 nM. It also gave an IC50 [7] of 340 nM.
